From ChEMBL document CHEMBL4513216, “Probing the Open Global Health Chemical Diversity Library for Multistage-Active Starting Points for Next-Generation Antimalarials” (ACS Infect Dis, 2020) come the findings set out here.

A short description of this data set: Toxicity liver stage against HepG2, at 10uM. Format: cell-based. To be noted: human, HepG2-A16-CD81EGFP cells; read-out: INHIBITION
Set-up: test concentration 10 uM, cell line HepG2-A16-CD81EGFP. The gist of the method: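 Uninfected HepG2-A16-CD81EGFP cells, 3 × 10^3 per well, 1536-well, plated on prespotted compound at 10 μM final, parasite-free screening media added to match infected plates; puromycin 10 μM positive, DMSO 0.5% negative; run in parallel with 48 h PbLuc assay at 37 °C, 5% CO2; viability by CellTiter-Glo luminescence, normalized to controls.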
Consider `O=C(NC[C@H]1OC[C@@H](NC2CCC(F)(F)CC2)[C@@H]1O)C1CCCC1`, for which the cytotoxicity at 10 µM is -77.9%.

With `Cn1ccnc1CN1C(=O)CO[C@H]2CN(Cc3ccccc3O)C[C@H]21`, the cytotoxicity at 10 µM was found to be 4.22%.

Turning to `CC(C)(C)C(=O)N1CC(=O)N(Cc2ccco2)CC(O)C1` (stereo not given), the cytotoxicity at 10 µM worked out at 4.79%.

For the compound `CC(C)Cc1nc(NC(=O)c2cc(-c3cccnc3)n[nH]2)n[nH]1`, the cytotoxicity at 10 µM is 2.34%.

Take `Cn1cccc1C(O)CNC(=O)COc1ccccc1F` (stereo not given): the cytotoxicity at 10 µM is -2.54%.

With `CCS(=O)(=O)NCC1CCN(c2cnccn2)CC1`, the cytotoxicity at 10 µM is 10.3%.

As for `Cc1ccc2c(n1)N(Cc1cccnc1)CCN(C(=O)C1CC=CC1)C2`, the cytotoxicity at 10 µM is 8.07%.

Consider `CN(Cc1cccnc1)[C@@H]1CN(c2ncc(F)cn2)[C@@H]2CCCO[C@H]12`, for which the cytotoxicity at 10 µM turned out to be 0.559%.

Turning to `CC(C)(CO)NCc1nn(Cc2ccccc2)nc1-c1ccccc1`, the cytotoxicity at 10 µM was -6.69%.

Take `NC(=O)c1c(-c2ccc(Cl)cc2)csc1NC(=O)CCC(=O)O`: the cytotoxicity at 10 µM amounted to 13.8%.

For `CCOCCCNC(=O)c1cc(C)nc(N2CCCCC2)n1`, the cytotoxicity at 10 µM was determined as 8.52%.

In the case of `COCc1cccc(S(=O)(=O)N2CCSCC2)c1`, the cytotoxicity at 10 µM was found to be 8.19%.

For the compound `CS(=O)(=O)N1CCC(C(=O)NCCCn2cc(Cl)cn2)CC1`, the cytotoxicity at 10 µM was -8.97%.

In the case of `CCC(=O)Nc1nnc(CCOc2ccc(OC)cc2)s1`, the cytotoxicity at 10 µM stood at 6.31%.

As for `Cc1cc(C)n(CCC(=O)N2CCC(c3nc(C(C)C)no3)CC2)n1`, the cytotoxicity at 10 µM is -16.1%.

Take `O=C(c1ccc2c(c1)CCC2)N1CCn2ncnc2C1`: the cytotoxicity at 10 µM was -5.26%.

Take `CSCC[C@@H]1CN2CCC[C@H]2CN1Cc1coc2ccc(C)cc2c1=O`: the cytotoxicity at 10 µM came to 2.89%.

In the case of `CN(CC1(O)CCCN(c2ccccn2)C1)C(=O)CCc1cccs1` (stereo not given), the cytotoxicity at 10 µM was -26.9%.

As to `CS(=O)(=O)N1Cc2ccccc2CC2(CCN(Cc3ccccn3)C2)C1` (stereo not given), the cytotoxicity at 10 µM was determined as 4.51%.

For `CN1CCC2(Cc3ccccc3CN(C(=O)CCN)C2)C1` (stereo not given), the cytotoxicity at 10 µM stood at 0.17%.

With `CCCC(=O)N(C)Cc1cccc(OC(C)C)c1`, the cytotoxicity at 10 µM was -4.24%.

As for `CCNC(=O)NC1CCC(Oc2ccccc2C#N)CC1` (stereo not given), the cytotoxicity at 10 µM is -9.08%.

For the compound `Cn1cc(C(=O)Nc2cccc(-c3ccc4c(c3)CCO4)n2)ccc1=O`, the cytotoxicity at 10 µM worked out at 3.72%.

Consider `O=C(CCn1cnc2ccccc21)N1CCN2CCCCC2C1` (stereo not given), for which the cytotoxicity at 10 µM is -4.34%.

Regarding `Cc1ncc(CNC(=O)N(C)Cc2ccc([S+](C)[O-])cc2)s1` (stereo not given), the cytotoxicity at 10 µM came to 9.35%.

Turning to `NCC(CO)Cc1ccc(C(F)(F)F)cc1` (stereo not given), the cytotoxicity at 10 µM was 4.42%.

As to `COc1cccc(CCCN2CCC(N(C)S(C)(=O)=O)CC2)c1`, the cytotoxicity at 10 µM was -3.88%.

Consider `COc1ccc(CC(=O)NCCn2nc3ccccn3c2=O)cc1`, for which the cytotoxicity at 10 µM was -8.61%.

In the case of `Cc1ccc(C(=O)NCCNS(C)(=O)=O)c(=O)[nH]1`, the cytotoxicity at 10 µM is -5.3%.

As to `CCC(CNC(=O)c1ccccn1)N1CCc2ccccc2C1` (stereo not given), the cytotoxicity at 10 µM was found to be 1.02%.

On to `O=C(CCCC1CCCC1)NS(=O)(=O)CC1CC1`, for which the cytotoxicity at 10 µM is -5.62%.

As to `CCOc1ccc(NC(=O)N2CCNC(=O)C2)c(C(F)(F)F)c1`, the cytotoxicity at 10 µM was 7.09%.

As for `CN(Cc1ccc([S+](C)[O-])cc1)c1ccccn1` (stereo not given), the cytotoxicity at 10 µM is -7%.

Regarding `Cc1n[nH]cc1CNC1(c2ccc(F)cc2)CCCC1`, the cytotoxicity at 10 µM was 9.56%.

Take `O=C(c1ccsc1)N1CCN(CC(O)c2cccc(F)c2)CC1` (stereo not given): the cytotoxicity at 10 µM was -46.7%.

In the case of `COc1cc(CN(C)C(=O)Nc2cc(C)on2)ccc1SC`, the cytotoxicity at 10 µM is -10.7%.

As for `CNC(=O)c1cnc(/C=C/c2ccc(OC)c(O)c2)s1`, the cytotoxicity at 10 µM is -11.1%.

Take `CCCn1nc2c(cc1=O)CN(Cc1cc(C)on1)CC2`: the cytotoxicity at 10 µM was -13.9%.

Take `COCCNC(=O)C[C@@H]1COC[C@H]2CN(Cc3cccnc3)C[C@@H]12`: the cytotoxicity at 10 µM worked out at 2.13%.

`CNC(=O)NCC1CCC2(CCN(C(=O)c3ccccc3)CC2)CO1` (stereo not given): the cytotoxicity at 10 µM is -97.2%.

For `O=C([C@@H]1CCCO1)N1CCN(Cc2ccncc2)c2ncccc2C1`, the cytotoxicity at 10 µM is -95.7%.

`Cc1nc(-c2nc(C(=O)N(C)C)c3ccccn23)cn1C(C)C`: the cytotoxicity at 10 µM was -121%.

Take `Cn1ncc2c1C(COCC1CC1)CN(CC1CC1)C2` (stereo not given): the cytotoxicity at 10 µM was -78.5%.

Take `O=C(c1cccs1)N1CC[C@@H]2[C@H]1CCC(=O)N2c1ccccc1`: the cytotoxicity at 10 µM was -97.5%.

On to `CN(C)CCN1CC[C@@H]2[C@@H]1CCN2C(=O)c1cccc(Cl)c1`, for which the cytotoxicity at 10 µM is -84%.

As for `CCc1ncc(C(=O)N2CCCOC(Cn3cccn3)C2)cn1` (stereo not given), the cytotoxicity at 10 µM was -0.95%.

As to `CC(C)c1cc(C(=O)N2CCCC3(CCNC3)C2)no1` (stereo not given), the cytotoxicity at 10 µM is 5.28%.

In the case of `Cn1ccnc1CN1CC[C@@H]2[C@@H](CCC(=O)N2CCc2c[nH]cn2)C1`, the cytotoxicity at 10 µM was -5.68%.

For `NCC1CN(C(=O)c2cccc(-n3cccn3)c2)CCO1` (stereo not given), the cytotoxicity at 10 µM was -1.56%.

As to `CC(=O)c1cn(CC(=O)N2CCC(O)(CO)CC2)c2ccccc12`, the cytotoxicity at 10 µM was 1.13%.

`Cn1c(Cn2ncc(N3CCCCC3)cc2=O)nc2ccccc21`: the cytotoxicity at 10 µM was found to be 6.01%.

Turning to `CCSCCNC(=O)c1cnc(-c2ccccc2)nc1O`, the cytotoxicity at 10 µM was -1.54%.

`O[C@@]1(Cn2cnc(Cl)c2Cl)CCCN2CCCC[C@@H]21`: the cytotoxicity at 10 µM is -1.88%.

In the case of `CC(C)c1cc(N2CCC3(CC2)CN(C)CCN3C)ncn1`, the cytotoxicity at 10 µM is -16.2%.

`CCN(CC)C(=O)N1CCN(Cc2cnc(C)nc2)[C@H]2CS(=O)(=O)C[C@H]21`: the cytotoxicity at 10 µM was -8.84%.

Take `CCn1c(C)nnc1SCCNC(=O)c1cccc2ccnn12`: the cytotoxicity at 10 µM was -54.6%.

Consider `CCCc1nc(N2CCCC(CCOC)C2)c2cnn(C)c2n1` (stereo not given), for which the cytotoxicity at 10 µM came out at 12.1%.

As for `CNc1cc(C)nc(N2CCN(Cc3ccccc3)CC(O)C2)n1` (stereo not given), the cytotoxicity at 10 µM is -4.21%.

With `COc1cccc2c1OCC(C(=O)NCCc1nc3c(s1)CCC3)C2` (stereo not given), the cytotoxicity at 10 µM is -39.6%.

As to `Cc1ccccc1CN(CCN(C)C)Cc1ccc(S(C)(=O)=O)cc1`, the cytotoxicity at 10 µM stood at 6.3%.

For the compound `CC(C)c1ccc(N2CCc3onc(-c4ccc(F)c(F)c4)c3C2)nn1`, the cytotoxicity at 10 µM is 0.324%.

As for `CCN(Cc1ccncc1)c1nc(C)nc2oc(C)nc12`, the cytotoxicity at 10 µM is -50.6%.

In the case of `N[C@H]1CN(C(=O)c2cnc3cc(Cl)ccc3c2O)C[C@@H]1C1CC1`, the cytotoxicity at 10 µM is -44.1%.

Turning to `CCOc1ccc(C(=O)CCC(=O)N(C)Cc2cnccn2)cc1C`, the cytotoxicity at 10 µM was 1.39%.

For the compound `CN(C)C[C@@H]1CN(C(=O)c2cc(F)ccc2F)C[C@@H]1CO`, the cytotoxicity at 10 µM worked out at 7.45%.

For `Cc1cc(C)n(C2CN(c3ncnc4c3CCNCC4)C2)n1`, the cytotoxicity at 10 µM worked out at 7.99%.

With `Cc1[nH]c2ccc(CNC(=O)c3ccc(CN4CCCC4)o3)cc2c1C`, the cytotoxicity at 10 µM is -2.5%.

Take `CCCc1cc(C(=O)N2CCCC2c2cccnc2)[nH]n1` (stereo not given): the cytotoxicity at 10 µM was -9.81%.

`CCCS(=O)(=O)N1CCN(c2cc(-n3cnc(C)c3C)nc(C)n2)CC1`: the cytotoxicity at 10 µM was -8.51%.

Turning to `Cc1cc(C2CCCN(C(=O)c3cnn(C)c3)C2)ccn1` (stereo not given), the cytotoxicity at 10 µM was -2.83%.

As to `Cc1cc(C2CCCN(C(=O)c3cnccn3)C2)ccn1` (stereo not given), the cytotoxicity at 10 µM stood at 0.204%.

Consider `CCCc1cc(C(=O)N2CCOC(c3nc(-c4cccs4)no3)C2)no1` (stereo not given), for which the cytotoxicity at 10 µM stood at 8.37%.

In the case of `Cc1nccn1C1CCCN(C(=O)c2ccc3nncn3c2)C1` (stereo not given), the cytotoxicity at 10 µM is -2.42%.

As to `Cc1nc(CN(C)C2CCCN(Cc3noc(C4CC4)n3)C2)oc1C` (stereo not given), the cytotoxicity at 10 µM was -2.34%.

`Cc1noc(C)c1CN(C)C(=O)NC1CCC(O)CC1` (stereo not given): the cytotoxicity at 10 µM is -9.21%.

With `COCC(c1cccc(C(F)(F)F)c1)N(C)C(=O)c1ccoc1` (stereo not given), the cytotoxicity at 10 µM was -3.84%.

`CCOc1ccc(C(=O)N2CCCCC2Cn2nc(C)cc2C)cn1` (stereo not given): the cytotoxicity at 10 µM amounted to 6.6%.

`Cc1nc(C)n(CC2CCCN(CCCOc3ccc(F)cc3)C2)n1` (stereo not given): the cytotoxicity at 10 µM was -3.08%.

As for `O=C(c1ccc2c(c1)COC2)N1CCC(Nc2cccnn2)CC1`, the cytotoxicity at 10 µM is -13.1%.

Regarding `O=C(NCCC1=CCCCC1)NCc1nnc2n1CCC2`, the cytotoxicity at 10 µM is -5.6%.

Regarding `CC(C)(C)c1ncc(C(=O)NCCS(N)(=O)=O)s1`, the cytotoxicity at 10 µM was -9.58%.

With `COc1ccc(C2=CCN(C(=O)C3CC(=O)N(C4CC4)C3)CC2)cc1` (stereo not given), the cytotoxicity at 10 µM was -6.66%.

For the compound `CN1CCN(C(=O)c2ccc(=O)n(C)c2)Cc2ccccc21`, the cytotoxicity at 10 µM was -10.2%.

In the case of `O=C(Nc1nccs1)N(CCO)Cc1ccsc1`, the cytotoxicity at 10 µM was 1.4%.

`Cc1cnn(CC2CCCCN2C(=O)c2cc(Cl)c[nH]2)c1` (stereo not given): the cytotoxicity at 10 µM was -5.4%.

Regarding `COc1ccc(Br)c(C(=O)NCCNc2ccc(C(F)(F)F)cn2)c1`, the cytotoxicity at 10 µM amounted to 12.7%.

Regarding `c1cc(-c2nc(CN3CCn4c(nnc4C4CC4)C3)cs2)cs1`, the cytotoxicity at 10 µM was -2.22%.

Consider `Cc1oncc1C(=O)N[C@@H]1CN(C2CCC2)C[C@@H]2CCCO[C@@H]21`, for which the cytotoxicity at 10 µM is -109%.

Turning to `Cc1nc(CN2CCO[C@H]3[C@@H](OCc4ccccn4)CC[C@@H]32)cs1`, the cytotoxicity at 10 µM worked out at 0.179%.

Regarding `COC1CCC[C@@H]2CN(Cc3csc(C)n3)C[C@H]12` (stereo not given in full), the cytotoxicity at 10 µM was -110%.

As to `Cc1noc(C)c1CNCC1Cn2nncc2CO1` (stereo not given), the cytotoxicity at 10 µM was -101%.

`O=C(COC1CCCC1)N1C[C@@H]2COC[C@]2(COc2cccnc2)C1`: the cytotoxicity at 10 µM is -99.4%.

`Cc1nc(CN2C[C@@H]3CN(C(=O)c4ccco4)C[C@@H]3C2=O)cs1`: the cytotoxicity at 10 µM was -77.7%.

With `COCC(=O)N1CCc2ccccc2C12CCNCC2`, the cytotoxicity at 10 µM is -0.602%.

On to `Cc1nc(COCC2CN(C(N)=O)Cc3nccn3C2)cs1` (stereo not given), for which the cytotoxicity at 10 µM was 5.3%.
